Screening data from PubChem BioAssay.
TDP2 inh: TDP2 (human) inhibition, absorbance primary screen | 370,000 tested, 0.34% active | inhibition, % at 12.8 µM | O95551 | recombinant TDP2, T5PNP hydrolysis, p-nitrophenol absorbance 415 nm;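 active = inhibition above the mean of all tested compounds plus 3 SD, set per campaign, cut at about 25% in these data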
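Read-out basis: percent inhibition. System: recombinant human TDP2. Buffer or medium: Mg2+-containing Tris-HCl buffer, pH 7.5. Repeats: single replicate. Timing: reaction 2 h, 37 °C. Benchmarks: high control without enzyme, low control DMSO plus TDP2. Probe or stimulus: 5 mM T5PNP. Doses: 12.8 µM only. Measured by: epi absorbance of p-nitrophenol freed from T5PNP by hydrolysis.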
PAD4 inh: PAD4 (human) enzyme inhibition | Q9UM07 | recombinant PAD4, RCA probe fluorescence polarization | inhibition, % at 6.36 µM | 330,000 tested, 0.41% active | AID 485272;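 active = percent inhibition above a cutoff equal to the mean of all tested compounds plus 3 SD, cut at about 15% in these data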
GSTO1 inh: GSTO1 inhibition, counter-screen for RBBP9 inhibitors. P78417. recombinant GSTO1, activity-based probe fluorescence polarization. inhibition, % at 5.96 µM. 300,000 tested, 1.1% active;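 active = inhibition above the campaign mean inhibition plus 3 SD, cut at about 35% in these data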
Target sequence (P78417 whole entry, looked up): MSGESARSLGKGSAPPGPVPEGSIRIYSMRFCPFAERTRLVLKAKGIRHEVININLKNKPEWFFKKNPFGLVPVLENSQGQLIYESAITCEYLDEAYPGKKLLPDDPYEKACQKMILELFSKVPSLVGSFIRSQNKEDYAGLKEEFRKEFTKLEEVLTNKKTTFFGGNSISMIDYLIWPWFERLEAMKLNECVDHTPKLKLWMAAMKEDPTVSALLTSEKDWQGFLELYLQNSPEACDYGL
JMJD2C inh: human JMJD2C demethylase inhibition; GST-JMJD2C(1-420) H3K9me3 demethylation, DELFIA europium; inhibition, % at 2.35 µM; 330,000 tested, 0.069% active; AID 2099;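 active = more than half of a compound's replicate wells show inhibition beyond 50%, single wells judged on their own value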;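 also: signal counts dimethyl H3K9 product captured on neutravidin plate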
Target sequence (Q9H3R0 1-420 limits assumed): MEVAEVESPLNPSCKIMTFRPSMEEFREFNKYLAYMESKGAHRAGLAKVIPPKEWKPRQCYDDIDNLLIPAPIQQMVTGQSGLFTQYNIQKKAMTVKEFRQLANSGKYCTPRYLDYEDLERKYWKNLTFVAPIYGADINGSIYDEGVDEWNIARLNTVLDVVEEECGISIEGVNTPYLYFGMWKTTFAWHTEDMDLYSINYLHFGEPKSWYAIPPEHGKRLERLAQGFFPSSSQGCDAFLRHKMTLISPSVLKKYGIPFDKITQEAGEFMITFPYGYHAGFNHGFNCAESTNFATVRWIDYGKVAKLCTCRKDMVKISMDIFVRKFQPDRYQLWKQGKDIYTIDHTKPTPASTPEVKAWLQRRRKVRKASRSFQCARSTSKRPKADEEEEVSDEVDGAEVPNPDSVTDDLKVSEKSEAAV
Apaf-1 inh: inhibitors of human Apaf-1 apoptosome; reconstituted apoptosome caspase-3 activity, DEVD-Rh110 fluorescence; AID 489030; O14727; inhibition, % at 20 µM; 330,000 tested, 0.71% active; active = inhibition of at least 40% at 20 µM
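detection = Rh110 fluorescence intensity | test system = biochemical Apaf-1 apoptosome reconstitution | also added = cytochrome c and DEVD-Rh110 substrate | schedule = 30 min plus 50 min, RT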
UBC9 SUMO inh: inhibitors of human SUMOylation (UBC9); P63279; HTRF SUMOylation assay, SAE1/SAE2 + UBC9, in vitro; inhibition, % at 35 µM; 290,000 tested, 0.36% active; in the data active = inhibition above about 50%, passing the limit was not always enough
GSTO1 confirm: confirmation of human GSTO1 inhibitors; shares compounds with GSTO1 inh; recombinant GSTO1, probe fluorescence polarization; inhibition, % at 5.96 µM; 2,400 tested, 54% active;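 active = inhibition above the primary screen's cutoff, its mean inhibition plus 3 SD, cut at about 35% in these data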;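 also: loss of polarization as inhibitors block binding of rhodamine sulfonate ester activity probe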
GSTO1 recomb ABPP: GSTO1 (human) inhibition by gel ABPP; inhibition, % at 1 µM; recombinant GSTO1, gel ABPP SE-Rh probe fluorescence; 130 tested, 30% active; shares compounds with GSTO1 inh;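 active = inhibition of the enzyme GSTO1 above about 75%, limit read from the data; inactive = inhibition below that limit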
Hits are given with their value; - = inactive; . = not tested or not shown. Most compounds without a hit are left out; they make up all but 1.6% or so of the library.

SMILES	TDP2 inh	PAD4 inh	GSTO1 inh	JMJD2C inh	Apaf-1 inh	UBC9 SUMO inh	GSTO1 confirm	others
O=C(OCC(=O)N1CCN(c2ccccc2)CC1)C1=COCCO1	-	-	67	-	-	-	-
C#CC(=O)N(c1cccc(OC)c1)C(C(=O)NC1CCCC1)c1cccs1 (stereo not drawn)	-	-	76	-	-	-	76
Cc1cc(N=Cc2c(O)n(-c3ccc(C)c(C)c3)c(=O)c3ccccc23)no1	-	.	.	.	.	-	.
CC(=O)c1cc(-c2cnn(Cc3ccccc3)c2)c(=O)n2c1CCC2	-	.	.	.	.	.	.
O=C(NCCc1nc2ccccc2n1CCOc1ccc2cccnc2c1)C1CCCCC1	-	.	.	.	.	.	.
Cc1ccccc1NCC(=O)N=Nc1c(O)[nH]c2ccc([N+](=O)[O-])cc12	-	-	45	-	-	-	50
O=C(OCc1cn(Cc2cc(F)ccc2F)nn1)N1CCOCC1	-	.	.	.	.	.	.
C#CCOCCOCCOCCNc1nc(N2CCN(C(=O)C(Cc3ccc(O)cc3)n3cc(C(N)CC(C)C)nn3)CC2)nc(N2CCN(C(=O)C(Cc3cc4ccccc4[nH]3)n3cc(C(N)Cc4ccc(O)cc4)nn3)CC2)n1 (stereo not drawn)	.	-	-	-	-	-	.
Cc1ccc2nc(/C(C#N)=C\c3ccc([N+](=O)[O-])o3)[nH]c2c1	-	-	39	-	-	-	-
O=C(NCc1ccc2[nH]c3c(c2c1)CCCC3)N1CCOCC1	.	-	49	-	-	-	59
O=Cc1ccc(-c2ccccc2C(=O)O)o1	-	-	-	-	-	-	.
CC(C)CN1C(=O)[C@]2(CC(=O)N(C)C2c2ccccc2)c2cc(-n3cc(-c4ccccc4)nn3)ccc21 (stereo partly drawn)	-	.	.	.	.	.	.
CC(C)N1CCCCC(NC(=O)c2ccc(-c3ccccc3)cc2)C1=O (stereo not drawn)	-	.	.	.	.	.	.
COC(=O)[C@H](C(C)C)N(Cc1cn(Cc2ccc(C)cc2)nn1)S(=O)(=O)c1ccc(F)cc1Br	-	.	.	.	.	.	.
Cc1cc(C(=O)CCl)c(C)n1CCc1ccccc1	-	-	79	-	-	-	97
CCOC(=O)Cc1csc(NC(=O)NC2(C(F)(F)F)Oc3ccccc3O2)n1	-	-	-	-	-	-	.
Cc1cc(C)cc(C(=O)OCCCN(C)C2CN(Cc3cn(Cc4ccc([N+](=O)[O-])cc4)nn3)S(=O)(=O)C2)c1 (stereo not drawn)	-	.	.	.	.	.	.
Cc1ccc(NC(=O)Cc2nc(CCl)cs2)cc1	-	-	58	-	-	-	95	GSTO1 recomb ABPP=87
Clc1ccc(-c2nnc(SCc3nc(-c4ccccc4)no3)o2)cc1	-	-	40	-	-	-	46
COC(=O)[C@]1(CNS(=O)(=O)C2CC2)CC(=O)N(C)[C@@H]1c1ccccc1	-	.	.	.	.	.	.
O=C(CCl)N(c1ccccc1)C1CCS(=O)(=O)C1 (stereo not drawn)	-	-	79	-	-	-	85	GSTO1 recomb ABPP=-
COC(=O)CCC(=O)OC1(C)C(=O)C=C2C=C3CCCN3C=C2C1=O (stereo not drawn)	-	-	38	-	-	-	-
O=C(CSc1nnc(-c2ccc(Cl)cc2Cl)n1C1CCCCC1)NC1CCS(=O)(=O)C1 (stereo not drawn)	-	-	45	-	-	-	-
COc1cccc(NC(=S)NCc2ccc3c(c2)cc(C)n3C)c1	-	.	.	-	.	-	.
c1ccc(CCCOCCC2CO2)cc1 (stereo not drawn)	.	-	96	-	-	-	94	GSTO1 recomb ABPP=-
SMILES	TDP2 inh	PAD4 inh	GSTO1 inh	JMJD2C inh	Apaf-1 inh	UBC9 SUMO inh	GSTO1 confirm	others
COc1cc(-c2[nH]nc3c2C(c2ccoc2)C(C#N)=C(N)O3)cc(OC)c1OC (stereo not drawn)	-	-	-	-	-	-	.
Cc1cc(C(=O)O)ccc1-n1c(C)ccc1C	.	-	46	-	-	.	-
N#Cc1cccc(NC(=O)O[C@@H]2CC[C@@]34CCCN3C(=O)CCC[C@H]4C2)c1	-	.	.	.	.	.	.
CCC(CO)Oc1cc(NCc2cccc(OC)c2)c2ncn(C(C)C)c2c1 (stereo not drawn)	-	-	.	-	-	.	.
CNC(=O)COC(=O)c1cc(-c2ccco2)nc2ccccc12	-	-	40	-	-	63	-
CN(C)CCC(=O)N1c2ccccc2Sc2ccc(C(F)(F)F)cc21	-	-	-	-	-	-	.
Cc1cc(N)ccc1N1CCCC1	.	28	73	-	65	-	-
Cc1nc2ccccn2c(=O)c1CCN1CCC(C(=O)c2ccc(F)cc2)CC1	-	-	-	-	-	-	.
COc1ccc(C(=O)Nc2ccc(O)c3ccccc23)cc1	-	-	49	-	-	.	-
CCOC(=O)Cc1csc(NC(=O)NC2(C(F)(F)F)Oc3cc(Cl)c(Cl)cc3O2)n1	-	-	44	-	-	-	-
COC(=O)[C@]12C[C@H](CC(=O)N3CCN(C(=O)c4ccco4)CC3)C(=O)N(Cc3ccccc3)C1=C[C@H](COCc1ccccc1)O[C@@H]2C	-	.	.	.	.	.	.
C#CC(=O)N(c1ccc(OC)c(OC)c1)C(C(=O)NC1CCCC1)c1cccs1 (stereo not drawn)	-	-	48	-	-	-	52
Cc1ccc(-c2c[n+](Cc3ccc(Cl)cc3)c3n2CCC3)cc1	-	-	-	-	-	-	.
CC(=O)c1ccc(NC(=O)NC2CCCCN(Cc3ccc(Cl)cc3)C2=O)cc1 (stereo not drawn)	-	.	.	.	.	.	.
C/C(=N\NC(=O)Cc1cccs1)c1ccco1	-	.	.	.	.	.	.
CN(C)c1ccc(N2CN=C3SCC(=O)N3C2)cc1	-	-	72	-	-	-	-
N#Cc1c(SCC(=O)Nc2ccc(C(F)(F)F)cc2)sc2c(O)cc(=O)[nH]c12	-	-	-	-	-	-	.
COc1ccc(S(=O)(=O)n2oc(=O)cc2-c2ccccc2)cc1OC	-	-	40	-	-	-	-
COc1ccc(C(C(=O)N(C)C2CCCC2)N(Cc2ccc(F)cc2)C(=O)c2sccc2Cl)cc1OC (stereo not drawn)	-	.	.	.	.	.	.
CCc1cccc2c(C(=O)COC(=O)c3ccc([N+](=O)[O-])s3)c[nH]c12	-	-	53	-	-	-	-
NC1=NC(=O)/C(=C\c2ccco2)S1	-	-	41	-	-	.	-
COC(=O)C1CN(Cc2ccc(OC)cc2)CCS(=O)(=O)N1Cc1cn(Cc2ccccc2)nn1 (stereo not drawn)	-	.	.	.	.	.	.
O=c1c2c([N+](=O)[O-])cc([N+](=O)[O-])cc2sn1-c1ccc(Br)cc1	.	-	38	-	-	-	-
Cc1cc2c3c(c1)C(C)CC(C)(C)N3C(=O)C2=O (stereo not drawn)	-	-	-	-	-	-	.
CCC[C@H]1[C@@H](O)CC[C@@]23CCCN2C(=O)CCC[C@@H]13	-	.	.	.	.	.	.
O=C(CSc1nc2c(c(=O)[nH]1)CCCC2)N1CCOCC1	-	.	.	.	.	.	.
